System: Fibroblast
Experiment: Multiplex assay against human fibroblast
Assay type: toxicity, cell-based
How it was run: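 Four dyes were applied at seeding to live cells: Hoechst33342, BioTracker Green Microtubule Cytoskeleton Dye, MitoTracker Red and Annexin V Alexa Fluor 680. Imaging after compound addition used a CQ1 microscope at 37°C and 5% CO2. CellPathfinder machine-learning gating then sorted cells into Hoechst high-intensity objects or normal cells, normal cells into healthy, pyknosed or fragmented nuclei, and pyknosed cells into mitotic or apoptotic, with tubulin, mitochondrial-mass and membrane-permeability phenotypes given as per cents of healthy-nucleus cells.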

[1] = 12 h, 1 µM, compound concentration 1 uM, replicate 1
[2] = 12 h, 1 µM, compound concentration 1 uM, replicate 2
[3] = 12 h, 10 µM, compound concentration 10 uM, replicate 1
[4] = 12 h, 10 µM, compound concentration 10 uM, replicate 2
[5] = 24 h, 1 µM, compound concentration 1 uM, replicate 1
[6] = 24 h, 1 µM, compound concentration 1 uM, replicate 2
[7] = 24 h, 10 µM, compound concentration 10 uM, replicate 1
[8] = 24 h, 10 µM, compound concentration 10 uM, replicate 2
[9] = 48 h, 1 µM, compound concentration 1 uM, replicate 1
[10] = 48 h, 1 µM, compound concentration 1 uM, replicate 2
[11] = 48 h, 10 µM, compound concentration 10 uM, replicate 1
[12] = 48 h, 10 µM, compound concentration 10 uM, replicate 2

With `Cc1cc(C)c(S(=O)(=O)N(Cc2ccc(-c3cccc(S(C)(=O)=O)c3)cc2)Cc2ccc(C(F)(F)F)o2)c(C)c1` the “Population Apoptotic (%)” value [1] was 68%, the “Population Fragmented Nuclei (%)” value [1] was 20% and the “Population Healthy Nuclei (%)” value [1] was 45%. For the same compound, the “Population Hoechst High Intensity Objects (%)” value [1] was 8%, the “Population Membrane Permeable-Phenotype (%)” value [1] was 19% and the “Population Mitochondria Different-Phenotype (%)” value [1] was 8%. The “Population Mitotic Cells (%)” value [1] was 32%, the “Population Normal (%)” value [1] was 91% and the “Population Pyknosed Nuclei (%)” value [1] was 34%. For the same compound, the “Population Tubulin-Different-Phenotype (%)” value [1] was 55%, the “Total Cell Count” value [1] was 161 and the “Population Apoptotic (%)” value [2] was 66%. The “Population Fragmented Nuclei (%)” value [2] was 15%, the “Population Healthy Nuclei (%)” value [2] was 80% and the “Population Hoechst High Intensity Objects (%)” value [2] was 6%. For the same compound, the “Population Membrane Permeable-Phenotype (%)” value [2] was 3%, the “Population Mitochondria Different-Phenotype (%)” value [2] was 21% and the “Population Mitotic Cells (%)” value [2] was 33%. The “Population Normal (%)” value [2] was 93%, the “Population Pyknosed Nuclei (%)” value [2] was 3% and the “Population Tubulin-Different-Phenotype (%)” value [2] was 27%. The “Total Cell Count” value [2] was 72, the “Population Apoptotic (%)” value [3] was 51% and the “Population Fragmented Nuclei (%)” value [3] was 40%. For the same compound, the “Population Healthy Nuclei (%)” value [3] was 27%, the “Population Hoechst High Intensity Objects (%)” value [3] was 45% and the “Population Membrane Permeable-Phenotype (%)” value [3] was 25%. The “Population Mitochondria Different-Phenotype (%)” value [3] was 7%, the “Population Mitotic Cells (%)” value [3] was 48% and the “Population Normal (%)” value [3] was 54%. The “Population Pyknosed Nuclei (%)” value [3] was 31%, the “Population Tubulin-Different-Phenotype (%)” value [3] was 74% and the “Total Cell Count” value [3] was 179. For the same compound, the “Population Apoptotic (%)” value [4] was 0%, the “Population Fragmented Nuclei (%)” value [4] was 14% and the “Population Healthy Nuclei (%)” value [4] was 77%. The “Population Hoechst High Intensity Objects (%)” value [4] was 22%, the “Population Membrane Permeable-Phenotype (%)” value [4] was 3% and the “Population Mitochondria Different-Phenotype (%)” value [4] was 3%. For the same compound, the “Population Mitotic Cells (%)” value [4] was 100%, the “Population Normal (%)” value [4] was 77% and the “Population Pyknosed Nuclei (%)” value [4] was 8%. The “Population Tubulin-Different-Phenotype (%)” value [4] was 11%, the “Total Cell Count” value [4] was 81 and the “Population Apoptotic (%)” value [5] was 45%. For the same compound, the “Population Fragmented Nuclei (%)” value [5] was 21%, the “Population Healthy Nuclei (%)” value [5] was 64% and the “Population Hoechst High Intensity Objects (%)” value [5] was 9%. The “Population Membrane Permeable-Phenotype (%)” value [5] was 25%, the “Population Mitochondria Different-Phenotype (%)” value [5] was 6% and the “Population Mitotic Cells (%)” value [5] was 54%. The “Population Normal (%)” value [5] was 90%, the “Population Pyknosed Nuclei (%)” value [5] was 14% and the “Population Tubulin-Different-Phenotype (%)” value [5] was 58%. The “Total Cell Count” value [5] was 171, the “Population Apoptotic (%)” value [6] was 0% and the “Population Fragmented Nuclei (%)” value [6] was 14%. For the same compound, the “Population Healthy Nuclei (%)” value [6] was 80%, the “Population Hoechst High Intensity Objects (%)” value [6] was 1% and the “Population Membrane Permeable-Phenotype (%)” value [6] was 5%. For the same compound, the “Population Mitochondria Different-Phenotype (%)” value [6] was 18%, the “Population Mitotic Cells (%)” value [6] was 100% and the “Population Normal (%)” value [6] was 98%. The “Population Pyknosed Nuclei (%)” value [6] was 5%, the “Population Tubulin-Different-Phenotype (%)” value [6] was 32% and the “Total Cell Count” value [6] was 86. For the same compound, the “Population Apoptotic (%)” value [7] was 77%, the “Population Fragmented Nuclei (%)” value [7] was 34% and the “Population Healthy Nuclei (%)” value [7] was 46%. For the same compound, the “Population Hoechst High Intensity Objects (%)” value [7] was 42%, the “Population Membrane Permeable-Phenotype (%)” value [7] was 31% and the “Population Mitochondria Different-Phenotype (%)” value [7] was 18%. For the same compound, the “Population Mitotic Cells (%)” value [7] was 22%, the “Population Normal (%)” value [7] was 57% and the “Population Pyknosed Nuclei (%)” value [7] was 18%. The “Population Tubulin-Different-Phenotype (%)” value [7] was 72%, the “Total Cell Count” value [7] was 166 and the “Population Apoptotic (%)” value [8] was 14%. The “Population Fragmented Nuclei (%)” value [8] was 15%, the “Population Healthy Nuclei (%)” value [8] was 71% and the “Population Hoechst High Intensity Objects (%)” value [8] was 10%. The “Population Membrane Permeable-Phenotype (%)” value [8] was 5%, the “Population Mitochondria Different-Phenotype (%)” value [8] was 10% and the “Population Mitotic Cells (%)” value [8] was 85%. For the same compound, the “Population Normal (%)” value [8] was 89%, the “Population Pyknosed Nuclei (%)” value [8] was 13% and the “Population Tubulin-Different-Phenotype (%)” value [8] was 15%. The “Total Cell Count” value [8] was 109, the “Population Apoptotic (%)” value [9] was 72% and the “Population Fragmented Nuclei (%)” value [9] was 30%. The “Population Healthy Nuclei (%)” value [9] was 58%, the “Population Hoechst High Intensity Objects (%)” value [9] was 8% and the “Population Membrane Permeable-Phenotype (%)” value [9] was 16%. For the same compound, the “Population Mitotic Cells (%)” value [9] was 27%, the “Population Normal (%)” value [9] was 91% and the “Population Pyknosed Nuclei (%)” value [9] was 11%. For the same compound, the “Population Tubulin-Different-Phenotype (%)” value [9] was 40%, the “Total Cell Count” value [9] was 178 and the “Population Apoptotic (%)” value [10] was 66%. The “Population Fragmented Nuclei (%)” value [10] was 17%, the “Population Healthy Nuclei (%)” value [10] was 79% and the “Population Hoechst High Intensity Objects (%)” value [10] was 10%. For the same compound, the “Population Membrane Permeable-Phenotype (%)” value [10] was 18%, the “Population Mitochondria Different-Phenotype (%)” value [10] was 2% and the “Population Mitotic Cells (%)” value [10] was 33%. The “Population Normal (%)” value [10] was 89%, the “Population Pyknosed Nuclei (%)” value [10] was 2% and the “Population Tubulin-Different-Phenotype (%)” value [10] was 32%. For the same compound, the “Total Cell Count” value [10] was 114, the “Population Apoptotic (%)” value [11] was 100% and the “Population Fragmented Nuclei (%)” value [11] was 47%. The “Population Healthy Nuclei (%)” value [11] was 49%, the “Population Hoechst High Intensity Objects (%)” value [11] was 40% and the “Population Membrane Permeable-Phenotype (%)” value [11] was 45%. The “Population Mitochondria Different-Phenotype (%)” value [11] was 3%, the “Population Mitotic Cells (%)” value [11] was 0% and the “Population Normal (%)” value [11] was 59%. For the same compound, the “Population Pyknosed Nuclei (%)” value [11] was 2%, the “Population Tubulin-Different-Phenotype (%)” value [11] was 63% and the “Total Cell Count” value [11] was 192. The “Population Fragmented Nuclei (%)” value [12] was 21%, the “Population Healthy Nuclei (%)” value [12] was 77% and the “Population Hoechst High Intensity Objects (%)” value [12] was 12%. For the same compound, the “Population Membrane Permeable-Phenotype (%)” value [12] was 5%, the “Population Normal (%)” value [12] was 87% and the “Population Pyknosed Nuclei (%)” value [12] was 1%. For the same compound, the “Population Tubulin-Different-Phenotype (%)” value [12] was 22% and the “Total Cell Count” value [12] was 86.

— ChEMBL document CHEMBL4689842, “EUbOPEN Chemogenomics Library wave 1” (2021)
